What was measured:
Assay type in all cases: toxicity, cell-based
Fibroblast [1] = test: Multiplex assay against human fibroblast
Method in brief: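 With compound added, live cells were imaged on a CQ1 microscope at 37°C and 5% CO2; staining with Hoechst33342, BioTracker Green Microtubule Cytoskeleton Dye, MitoTracker Red and Annexin V Alexa Fluor 680 had been done at seeding. The CellPathfinder machine-learning gating scheme split cells into Hoechst high-intensity objects or normal cells, normal cells into healthy, pyknosed or fragmented nuclei, and pyknosed cells into mitotic or apoptotic. The tubulin, mitochondrial-mass and membrane-permeability phenotypes are per cents of healthy-nucleus cells.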

HEK-293T = test: Incucyte cell viability with HEK293T; conditions: human, 10 µM, compound concentration 10 uM; also: filed as whole numbers so only -1 and 0 and 1 occur
Fibroblast [2] = test: Incucyte cell viability with human fibroblast; conditions: 10 µM, compound concentration 10 uM; also: filed as whole numbers so only -1 and 0 and 1 occur
U2OS = test: Incucyte cell viability with U2OS; conditions: human, 10 µM, compound concentration 10 uM; also: filed as whole numbers so only -1 and 0 and 1 occur
[3] = 12 h, 1 µM, compound concentration 1 uM, replicate 1
[4] = 12 h, 1 µM, compound concentration 1 uM, replicate 2
[5] = 12 h, 10 µM, compound concentration 10 uM, replicate 1
[6] = 12 h, 10 µM, compound concentration 10 uM, replicate 2
[7] = 24 h, 1 µM, compound concentration 1 uM, replicate 1
[8] = 24 h, 1 µM, compound concentration 1 uM, replicate 2
[9] = 24 h, 10 µM, compound concentration 10 uM, replicate 1
[10] = 24 h, 10 µM, compound concentration 10 uM, replicate 2
[11] = 6 h, replicate number 1, timepoint 6 hours
[12] = 12 h, replicate number 1, timepoint 12 hours
[13] = 18 h, replicate number 1, timepoint 18 hours
[14] = 24 h, replicate number 1, timepoint 24 hours
[15] = 0 h, replicate number 1, timepoint 0 hours

CC(C)(C)c1cnc(CSc2cnc(NC(=O)C3CCNCC3)s2)o1 [BMS-387032]
Population Apoptotic (%) (Fibroblast [1]; [3]): 75% | Population Fragmented Nuclei (%) (Fibroblast [1]; [3]): 25% | Population Healthy Nuclei (%) (Fibroblast [1]; [3]): 56% | Population Hoechst High Intensity Objects (%) (Fibroblast [1]; [3]): 12% | Population Membrane Permeable-Phenotype (%) (Fibroblast [1]; [3]): 10% | Population Mitochondria Different-Phenotype (%) (Fibroblast [1]; [3]): 10% | Population Mitotic Cells (%) (Fibroblast [1]; [3]): 24% | Population Normal (%) (Fibroblast [1]; [3]): 87% | Population Pyknosed Nuclei (%) (Fibroblast [1]; [3]): 18% | Population Tubulin-Different-Phenotype (%) (Fibroblast [1]; [3]): 11% | Total Cell Count (Fibroblast [1]; [3]): 199 | Population Apoptotic (%) (Fibroblast [1]; [4]): 50% | Population Fragmented Nuclei (%) (Fibroblast [1]; [4]): 58% | Population Healthy Nuclei (%) (Fibroblast [1]; [4]): 33% | Population Hoechst High Intensity Objects (%) (Fibroblast [1]; [4]): 37% | Population Membrane Permeable-Phenotype (%) (Fibroblast [1]; [4]): 5% | Population Mitochondria Different-Phenotype (%) (Fibroblast [1]; [4]): 5% | Population Mitotic Cells (%) (Fibroblast [1]; [4]): 50% | Population Normal (%) (Fibroblast [1]; [4]): 62% | Population Pyknosed Nuclei (%) (Fibroblast [1]; [4]): 7% | Population Tubulin-Different-Phenotype (%) (Fibroblast [1]; [4]): 0% | Total Cell Count (Fibroblast [1]; [4]): 82 | Population Apoptotic (%) (Fibroblast [1]; [5]): 75% | Population Fragmented Nuclei (%) (Fibroblast [1]; [5]): 28% | Population Healthy Nuclei (%) (Fibroblast [1]; [5]): 54% | Population Hoechst High Intensity Objects (%) (Fibroblast [1]; [5]): 8% | Population Membrane Permeable-Phenotype (%) (Fibroblast [1]; [5]): 1% | Population Mitochondria Different-Phenotype (%) (Fibroblast [1]; [5]): 21% | Population Mitotic Cells (%) (Fibroblast [1]; [5]): 24% | Population Normal (%) (Fibroblast [1]; [5]): 91% | Population Pyknosed Nuclei (%) (Fibroblast [1]; [5]): 17% | Population Tubulin-Different-Phenotype (%) (Fibroblast [1]; [5]): 32% | Total Cell Count (Fibroblast [1]; [5]): 207 | Population Apoptotic (%) (Fibroblast [1]; [6]): 54% | Population Fragmented Nuclei (%) (Fibroblast [1]; [6]): 58% | Population Healthy Nuclei (%) (Fibroblast [1]; [6]): 19% | Population Hoechst High Intensity Objects (%) (Fibroblast [1]; [6]): 26% | Population Membrane Permeable-Phenotype (%) (Fibroblast [1]; [6]): 0% | Population Mitochondria Different-Phenotype (%) (Fibroblast [1]; [6]): 50% | Population Mitotic Cells (%) (Fibroblast [1]; [6]): 45% | Population Normal (%) (Fibroblast [1]; [6]): 73% | Population Pyknosed Nuclei (%) (Fibroblast [1]; [6]): 21% | Population Tubulin-Different-Phenotype (%) (Fibroblast [1]; [6]): 40% | Total Cell Count (Fibroblast [1]; [6]): 69 | Population Apoptotic (%) (Fibroblast [1]; [7]): 54% | Population Fragmented Nuclei (%) (Fibroblast [1]; [7]): 30% | Population Healthy Nuclei (%) (Fibroblast [1]; [7]): 47% | Population Hoechst High Intensity Objects (%) (Fibroblast [1]; [7]): 12% | Population Membrane Permeable-Phenotype (%) (Fibroblast [1]; [7]): 6% | Population Mitochondria Different-Phenotype (%) (Fibroblast [1]; [7]): 4% | Population Mitotic Cells (%) (Fibroblast [1]; [7]): 45% | Population Normal (%) (Fibroblast [1]; [7]): 87% | Population Pyknosed Nuclei (%) (Fibroblast [1]; [7]): 21% | Population Tubulin-Different-Phenotype (%) (Fibroblast [1]; [7]): 10% | Total Cell Count (Fibroblast [1]; [7]): 197 | Population Apoptotic (%) (Fibroblast [1]; [8]): 62% | Population Fragmented Nuclei (%) (Fibroblast [1]; [8]): 51% | Population Healthy Nuclei (%) (Fibroblast [1]; [8]): 32% | Population Hoechst High Intensity Objects (%) (Fibroblast [1]; [8]): 35% | Population Membrane Permeable-Phenotype (%) (Fibroblast [1]; [8]): 5% | Population Mitochondria Different-Phenotype (%) (Fibroblast [1]; [8]): 5% | Population Mitotic Cells (%) (Fibroblast [1]; [8]): 37% | Population Normal (%) (Fibroblast [1]; [8]): 65% | Population Pyknosed Nuclei (%) (Fibroblast [1]; [8]): 15% | Population Tubulin-Different-Phenotype (%) (Fibroblast [1]; [8]): 5% | Total Cell Count (Fibroblast [1]; [8]): 80 | Population Apoptotic (%) (Fibroblast [1]; [9]): 65% | Population Fragmented Nuclei (%) (Fibroblast [1]; [9]): 34% | Population Healthy Nuclei (%) (Fibroblast [1]; [9]): 48% | Population Hoechst High Intensity Objects (%) (Fibroblast [1]; [9]): 8% | Population Membrane Permeable-Phenotype (%) (Fibroblast [1]; [9]): 4% | Population Mitochondria Different-Phenotype (%) (Fibroblast [1]; [9]): 29% | Population Mitotic Cells (%) (Fibroblast [1]; [9]): 34% | Population Normal (%) (Fibroblast [1]; [9]): 91% | Population Pyknosed Nuclei (%) (Fibroblast [1]; [9]): 17% | Population Tubulin-Different-Phenotype (%) (Fibroblast [1]; [9]): 54% | Total Cell Count (Fibroblast [1]; [9]): 196 | Population Apoptotic (%) (Fibroblast [1]; [10]): 62% | Population Fragmented Nuclei (%) (Fibroblast [1]; [10]): 44% | Population Healthy Nuclei (%) (Fibroblast [1]; [10]): 18% | Population Hoechst High Intensity Objects (%) (Fibroblast [1]; [10]): 31% | Population Membrane Permeable-Phenotype (%) (Fibroblast [1]; [10]): 0% | Population Mitochondria Different-Phenotype (%) (Fibroblast [1]; [10]): 62% | Population Mitotic Cells (%) (Fibroblast [1]; [10]): 37% | Population Normal (%) (Fibroblast [1]; [10]): 68% | Population Pyknosed Nuclei (%) (Fibroblast [1]; [10]): 37% | Population Tubulin-Different-Phenotype (%) (Fibroblast [1]; [10]): 50% | Total Cell Count (Fibroblast [1]; [10]): 63 | Growth Rate (HEK-293T; [11]): 0 | Growth Rate (HEK-293T; [12]): 0 | Growth Rate (HEK-293T; [13]): 0 | Growth Rate (HEK-293T; [14]): 0 | Growth Rate (Fibroblast [2]; [15]): 0 | Growth Rate (Fibroblast [2]; [11]): 0 | Growth Rate (Fibroblast [2]; [12]): 0 | Growth Rate (Fibroblast [2]; [13]): 0 | Growth Rate (Fibroblast [2]; [14]): 0 | Growth Rate (U2OS; [15]): 0 | Growth Rate (U2OS; [11]): 1 | Growth Rate (U2OS; 6 h, replicate number 2, timepoint 6 hours): 0 | Growth Rate (U2OS; [12]): 0 | Growth Rate (U2OS; [13]): 0 | Growth Rate (U2OS; [14]): 0

Reference: ChEMBL document CHEMBL4689842, “EUbOPEN Chemogenomics Library wave 1” (2021)
